Source: PMC10583827 (RSC Medicinal Chemistry, 2023)
Values joined by “and” are separate entries in the source; they are usually repeats but may differ in a detail not shown here. Identical values can stand only once. “Also recorded” adds a separate entry of the source.

Assays:
[1] = Cyclic voltammetry; assay type: physicochemical; details: acetonitrile; for ipa/ipc, ratio of anodic to cathodic current / ΔEp, wave potential separation (Epa − Epc): scan rate 100 mV s−1; for E1/2, half wave potential (E1/2 = (Epa + Epc)/2) / Epa, anodic wave potential / Epc, cathodic wave potential: scan rate 100 mV s−1, V vs. Ag/AgCl
Outline: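 Test compound at 0.5 mM in anhydrous acetonitrile with 0.1 M […] as background electrolyte. Three-electrode cell: glassy carbon working, Pt wire counter, Ag/AgCl reference. Scanned from −1.7 to +1.0 V at 100 mV s−1 with a 20 mV E step, 6 cycles per compound, at 25 °C. Half-wave potentials were taken from the voltammograms.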

[2] = Host macrophage cytotoxicity, resazurin assay; assay type: cell-based; details: human, PMA-differentiated THP-1 cells (macrophages)
[3] = tested on: L. donovani strain 9515 amastigotes; test: Intramacrophage antileishmanial assay; assay type: cell-based, Leishmania donovani; details: antimonial-resistant L. donovani; activity retained 72 hours post lysis
[4] = tested on: Vero cells; test: General/basal cytotoxicity, resazurin assay
[5] = tested on: L. major strain IR173 amastigotes; test: Intramacrophage antileishmanial assay; assay type: cell-based, Leishmania major; details: activity retained 72 hours post macrophage lysis
[6] = tested on: L. major strain IR173 promastigotes; test: Leishmania antipromastigote assay; assay type: cell-based; details: read-out: Anti-promastigote activity IC50
[7] = historical data ref 35; cited from earlier work
[8] = tested on: T. cruzi strain CL trypomastigotes; test: T. cruzi antitrypomastigote assay; assay type: cell-based, Trypanosoma cruzi; details: >10 = did not qualify at 10 μM screen

SMILES	ipa/ipc, ratio of anodic to cathodic current [1]	ΔEp, wave potential separation (Epa − Epc) [1]	E1/2, half wave potential (E1/2 = (Epa + Epc)/2) [1]	Epa, anodic wave potential [1]	Epc, cathodic wave potential [1]	IC50 at 72 h [2]	Cidal anti-amastigote activity against L. donovani [3]	Toxicity to mammalian cells, class in words [4]	Cidal anti-amastigote activity against L. major [5]	IC50 [6]	E1/2, half wave potential [7]	Anti-trypomastigote activity IC50 [8]	General cytotoxicity Vero IC50 ([4]; Vero cells, 48 h, mean ± SD)
O=[N+]([O-])c1ccc(/C=N/N=C/c2ccccc2)o1 [1a, (1E,2E)-1-Benzylidene-2-[(5-nitrofuran-2-yl)methylene]hydrazine]	1.016	0.24 V	−0.88 V	−0.76 V	−1.00 V	> 100 µM							
O=[N+]([O-])c1ccc(/C=N/N=C/c2ccccc2)s1 [1b, (1E,2E)-1-Benzylidene-2-[(5-nitrothiophen-2-yl)methylene]hydrazine]	1.032	0.22 V	−0.95 V	−0.84 V	−1.06 V	> 100 µM	cidal	moderate toxicity					
O=[N+]([O-])c1ccc(/C=N/N=C/c2ccc(F)cc2)o1 [2a, (1E,2E)-1-(4-Fluorobenzylidene)-2-[(5-nitrofuran-2-yl)methylene]hydrazine]	0.990	0.28 V	−0.92 V	−0.78 V	−1.06 V				cidal				
O=[N+]([O-])c1ccc(/C=N/N=C/c2ccc(F)cc2)s1 [2b, (1E,2E)-1-(4-Fluorobenzylidene)-2-[(5-nitrothiophen-2-yl)methylene]hydrazine]	1.022	0.22 V	−0.89 V	−0.78 V	−1.00 V	> 100 µM		low toxicity					
O=[N+]([O-])c1ccc(/C=N/N=C/c2ccc(Cl)cc2)o1 [3a, (1E,2E)-1-(4-Chlorobenzylidene)-2-[(5-nitrofuran-2-yl)methylene]hydrazine]	0.967	0.28 V	−0.94 V	−0.80 V	−1.08 V	> 100 µM		low toxicity; also recorded: non-toxic	cidal				
O=[N+]([O-])c1ccc(/C=N/N=C/c2ccc(Br)cc2)o1 [4a, (1E,2E)-1-(4-Bromobenzylidene)-2-[(5-nitrofuran-2-yl)methylene]hydrazine]	0.891	0.26 V	−0.93 V	−0.80 V	−1.06 V	> 100 µM	cidal	low toxicity; also recorded: non-toxic	cidal				
Cc1ccc(/C=N/N=C/c2ccc([N+](=O)[O-])o2)cc1 [5a, (1E,2E)-1-(4-Methylbenzylidene)-2-[(5-nitrofuran-2-yl)methylene]hydrazine]	1.007	0.24 V	−0.94 V	−0.82 V	−1.06 V	> 100 µM		low toxicity					
COc1ccc(/C=N/N=C/c2ccc([N+](=O)[O-])o2)cc1 [6a, (1E,2E)-1-(4-Methoxybenzylidene)-2-[(5-nitrofuran-2-yl)methylene]hydrazine]	0.965	0.34 V	−0.85 V	−0.68 V	−1.02 V	> 100 µM	cidal						
O=[N+]([O-])c1ccc(/C=N/N=C/c2ccc(OCc3ccccc3)cc2)o1 [7a, (1E,2E)-1-[4-(Benzyloxy)benzylidene]-2-[(5-nitrofuran-2-yl)methylene]hydrazine]		0.26 V	−0.91 V	−0.78 V	−1.04 V	> 100 µM		low toxicity					
O=[N+]([O-])c1ccc(/C=N/N=C/c2ccc(OCc3ccccc3)cc2)s1 [7b, (1E,2E)-1-[4-(Benzyloxy)benzylidene]-2-[(5-nitrothiophen-2-yl)methylene]hydrazine]						> 100 µM		low toxicity					
O=[N+]([O-])c1ccc(/C=N/N=C/c2ccc(O)cc2)s1 [8b, 4-(E)-(E)-[(5-Nitrothiophen-2-yl)methylene]hydrazonomethylphenol]	1.002	0.24 V	−0.94 V	−0.82 V	−1.06 V		cidal	moderate toxicity					
O=[N+]([O-])c1ccc(/C=N/N=C/c2ccc([N+](=O)[O-])o2)cc1 [9a, (1E,2E)-1-(4-Nitrobenzylidene)-2-[(5-nitrofuran-2-yl)methylene]hydrazine]	0.963	0.22 V	−0.95 V	−0.84 V	−1.06 V		cidal		cidal				
C[C@@H]1[C@H](O)[C@@H](C)/C=C/C=C/C=C/C=C/C=C/C=C/C=C/[C@H](O[C@@H]2O[C@H](C)[C@@H](O)[C@H](N)[C@@H]2O)C[C@@H]2O[C@](O)(C[C@@H](O)C[C@@H](O)[C@H](O)CC[C@@H](O)C[C@@H](O)CC(=O)O[C@H]1C)C[C@H](O)[C@H]2C(=O)O [AmB, amphotericin B]										0.03 ± 0.01 µM			
CC1CS(=O)(=O)CCN1/N=C/c1ccc([N+](=O)[O-])o1 (stereo not drawn) [NTX, Nifurtimox]											−0.88 V and −0.88 ^g V		
O=[N+]([O-])c1ccc(/C=N/N=C/c2ccco2)cc1 [compound 12, (E)-1-(Furan-2-ylmethylene)-2-[(E)-4-nitrobenzylidene]hydrazine]												complete loss	complete loss
